p-CIP stab down: lowers stability of the mouse p/CIP coactivator protein | Q05BA5 | F442A p/CIP-EGFP cells, EGFP fluorescence, 16 h | decrease of EGFP signal, % at 10 µM | 290,000 compounds, 0.01% hits;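 active = EGFP signal decrease of at least 30% at 10 µM or well 3 SD below plate mean, unless failing retest; inactive = the rest, including hits failing retest or dose response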
HCV core dimer: HCV core protein dimerization inhibition; TR-FRET GST/Flag-core106 dimerization, 1536-well; inhibition, % at 5 µM; 300,000 compounds, 0.33% hits; AID 1899;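 active = inhibition above the mean of all tested compounds plus 3 SD, set per screening campaign, cut at about 45% in these data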
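Material: GST/Flag-tagged HCV core106 proteins. Incubation: 4 h, 22.5 °C incubation. Read-out basis: inhibition (%) from 671 over 617 nm ratio. Measured by: TR-FRET, excitation 340 nm, emission 617 and 671 nm.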
DNA FID counter-1: fluorescent intercalator displacement, NS3 helicase counter-screen; DNA fluorescent intercalator displacement, fluorescence; inhibition, % at 7.9 µM; 290,000 compounds, 0.17% hits;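 also: higher means more ethidium bromide displaced from hairpin DNA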
NS3 helicase inh: inhibitors of Hepatitis C virus NS3 helicase; NS3 helicase DNA unwinding, Cy5 molecular beacon fluorescence; inhibition, % at 10.9 µM; 290,000 compounds, 0.56% hits;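 active = inhibition above the mean of all tested compounds plus 3 SD, set per campaign, cut at about 35% in these data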
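Compound dosing – single dose, 10.9 µM nominal final, DMSO 0.8% final · System – NS3 helicase fragment of HCV · Buffer or medium – MOPS pH 6.5, MgCl2, DTT, Tween20, BSA · Signal – Cy5 beacon fluorescence read at start and 1 h · Also added – annealed dual-labelled DNA beacon duplex, ATP-started · Schedule – 1 h at 25 °C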
GPR7 antagonist: antagonists of human GPR7 (neuropeptides B/W receptor 1). P48145. GPR7-expressing cells, fluorescence antagonist assay. inhibition, % at 4.4 µM. 290,000 compounds, 1.1% hits; in the data active = inhibition above about 16%, passing the limit was not always enough;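 also: cells stimulated with the agonist NPW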
NS3 helicase cf: confirmation of Hepatitis C virus NS3 helicase inhibitors. shares compounds with NS3 helicase inh. NS3 helicase DNA unwinding, Cy5 molecular beacon fluorescence. inhibition, % at 10.9 µM. 1,600 compounds, 31% hits. AID 1943;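 active = inhibition above the mean of all tested compounds plus 3 SD, cutoff set per campaign, cut at about 36% in these data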
DNA FID counter-2: displaces DNA intercalator in HCV helicase counter-screen; shares compounds with NS3 helicase inh; DNA fluorescent intercalator displacement, fluorescence; inhibition, % at 7.9 µM; 1,600 compounds, 4% hits;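 also: higher means more displacement of ethidium bromide from the DNA hairpin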
FID counter DR: counter-screen for HCV NS3 helicase inhibitors: DNA intercalator displacement dose response; shares compounds with NS3 helicase inh; fluorescent intercalator displacement from DNA, fluorescence; IC50, µM; 120 tested, under 10 active; AID 2172; call rule not given here
Hits are given with their value; i = inactive; nt = no result shown; ! = not active in a repeat. An excerpt weighted towards active compounds, which were near 1.9% of everything screened. Rule as the data show it, unless noted: active = inhibition above about 37%; inactive = the rest.

SMILES | p-CIP stab down | HCV core dimer | DNA FID counter-1 | NS3 helicase inh | GPR7 antagonist | NS3 helicase cf | DNA FID counter-2 | others
C/C(=N\NC(=S)NCCc1ccccc1)c1ccc(O)cc1O | i | i | i | 50 | i | i | i
O=C(Cn1nc(-c2ccco2)ccc1=O)Nc1ccc(Br)cc1 | i | i | i | 40 | i | i | i
CCCc1cnc(N2CCN(C(=O)c3ccc(OC)cc3)CC2)nc1 | i | i | i | i | i | nt | nt
CCOC(=O)c1[nH]c(C)c(CN(CCc2ccccc2)S(C)(=O)=O)c1C | i | i | i | i | i | nt | nt
CCOC(=O)c1ccc(N2C(=O)c3n[nH]c(C)c3C2c2cccnc2)cc1 (configuration not stated) | i | i | i | i | i | nt | nt
O=C(O)c1ccc(-n2cccc2/C=C2/NC(=O)N(c3cccc(Cl)c3)C2=O)cc1 | i | nt | i | 41 | i | 70 | i | FID counter DR=i
CC(C)(C)OC(=O)N1CCC(CNC(=O)c2ccc(F)cc2F)CC1 | i | i | i | 41 | i | i | i
O=C1CC(=O)N(c2ccccc2)N1c1ccccc1 | i | i | i | 38 | i | i | i
CSc1nccc(-c2nn(-c3ccc(C)cc3)ccc2=O)n1 | i | i | i | i | i | nt | nt
Cc1nc(Cl)c(C(=O)NCCc2ccccc2)c(C)c1[N+](=O)[O-] | i | i | i | i | i | nt | nt
OCCN1CCN(c2nc(-c3ccccc3)c3cc(Br)ccc3n2)CC1 | i | i | i | i | i | nt | nt
O=C(OCc1cc(=O)n2c(n1)sc1ccccc12)c1ccc(O)cc1O | i | i | i | 36 | i | i | i
O=C(O)CN1C(=O)/C(=C\c2ccccc2OCc2ccc(Cl)cc2)SC1=S | i | i | i | 43 | i | 70 | i
CCOc1ccccc1N1CCN(c2nc(N)c(C#N)c(CC#N)c2C#N)CC1 | i | i | i | 36 | i | i | i
Cc1cccc(NC(=O)Nc2cccc(C)n2)n1 | i | i | i | 39 | i | i | i
CC(/C=N/n1c(-c2cc(C)[nH]n2)n[nH]c1=S)=C\c1ccco1 | i | i | i | 45 | i | i | i
COCCn1c(SC(C)C(=O)NCC2CCCO2)nc2scc(-c3ccc(F)cc3)c2c1=O (configuration not stated) | nt | i | nt | nt | nt | nt | nt
COc1ccc(/C=C2\SC(=S)N(NS(=O)(=O)c3ccc(C)cc3)C2=O)c(OC)c1 | i | i | i | 111 | i | 80 | i
C=CCSc1nc2sc3c(c2c(=O)n1-c1ccc(C)cc1)CCN(C)C3 | i | nt | i | i | i | nt | nt
COc1ccc(C(C)(C)C)cc1NC(=O)COC(=O)c1ccc([N+](=O)[O-])o1 | i | i | i | i | i | nt | nt
COc1cc(NC(=O)c2sc(C)nc2C)c(OC)cc1NC(=O)c1ccccc1 | i | i | i | i | i | nt | nt
CC(=O)C1=C(C)NC(SCC(=O)Nc2nc3ccccc3s2)=C(C#N)C1c1ccc(Cl)cc1 (configuration not stated) | i | i | i | i | i | nt | nt
Cc1ccc(C(=O)N/N=C\c2ccc(-c3ccc(Cl)c(Cl)c3)o2)cn1 | i | i | i | 69 | i | i | i
CSc1sccc1/C=C(/C#N)C(=O)c1ccco1 | i | i | i | 38 | i | i | i
COc1ccccc1NC(=O)CNC(=O)c1ccc(Br)o1 | i | i | i | i | i | nt | nt
SMILES | p-CIP stab down | HCV core dimer | DNA FID counter-1 | NS3 helicase inh | GPR7 antagonist | NS3 helicase cf | DNA FID counter-2 | others
COc1cc(/C=C2\SC(=S)NC2=O)ccc1OS(=O)(=O)c1ccccc1 | i | i | i | i | i | nt | nt
COc1ccc(/C(O)=C2/C(=O)C(=O)N(c3ccccn3)C2c2ccc(C(C)C)cc2)cc1 (configuration not stated) | i | nt | i | 39 | i | 85 | i | FID counter DR=i
O=C1/C(=C/c2ccc(O)cc2)COc2ccccc21 | i | i | i | i | i | nt | nt
Nn1c(SCC(=O)Nc2ccccc2F)nnc1-c1cccs1 | nt | i | nt | nt | nt | nt | nt
COc1ccc(/C(O)=C2/C(=O)C(=O)N(c3ccccn3)C2c2cccc(Cl)c2)cc1 (configuration not stated) | i | i | i | 44 | i | 44 | i
CN(C)S(=O)(=O)c1cccc(NC(=S)N/N=C/c2ccc(O)c(O)c2O)c1 | i | nt | i | 41 | i | i | 50
CCN(CC)S(=O)(=O)c1cccc(C(=O)Nc2ccc(S(=O)(=O)NC3=NCCCCC3)cc2)c1 | nt | i | nt | nt | nt | nt | nt
O=C1C(=C2CCCCC2)SC(=S)N1Cc1ccco1 | i | i | i | 72 | i | i | i
O=C(N/N=C/c1ccccc1)c1ccc(NC(=O)c2ccc(F)cc2)cc1 | i | i | i | 38 | i | i | i
CN(C)S(=O)(=O)c1ccc(C(=O)Nc2nc(-c3cc4ccccc4o3)cs2)cc1 | i | i | i | i | i | nt | nt
CCCCn1c(N)c(N(CCOC)C(=O)c2ccco2)c(=O)[nH]c1=O | nt | i | nt | nt | nt | nt | nt
CC(C)CC(=O)NC(Nc1ccccc1F)C(Cl)(Cl)Cl (configuration not stated) | i | i | i | i | i | nt | nt
S=c1[nH]c2cc(-c3ccccc3)ccc2o1 | i | i | i | i | i | nt | nt
COc1ccc(/C=C\c2onc(C)c2S(=O)(=O)N2CCC(C(=O)NCc3ccco3)CC2)cc1 | i | i | i | 50 | i | i | i
O=C(O)Cn1c2c(c3ccccc31)CSc1ccc(Cl)cc1-2 | i | i | i | 37 | i | 84 | i
CO/N=C/NC(=O)N1OC[C@@H]2COc3ccc4ccccc4c3[C@@H]21 | i | i | i | i | i | nt | nt
C=CCNC(=O)C(=O)NCC1CCCN1S(=O)(=O)c1cccs1 (configuration not stated) | nt | i | nt | nt | nt | nt | nt
Cc1c(Cl)cccc1NS(=O)(=O)c1ccc2c(c1)C1C=CCC1C(c1ccc(C(=O)O)cc1)N2 (configuration not stated) | i | i | i | 39 | i | 55 | 43
CNC(=S)N1CCC(c2nc3ccccc3s2)CC1 | i | i | i | i | i | nt | nt
O=C(Nc1cccc(-n2cnnn2)c1)c1ccccc1Br | i | i | i | 53 | i | i | i
CCCCOc1ccccc1C(=O)NNC(=S)NC(=O)c1ccccc1[N+](=O)[O-] | i | i | i | 40 | i | 51 | i | FID counter DR=i
CCCC(c1nnnn1Cc1ccc(OC)cc1)N1CCN(C(=O)c2ccco2)CC1 (configuration not stated) | i | i | i | i | i | nt | nt
C=CCNC(=O)COc1c(C)ccc(C)c1C | i | i | i | i | i | nt | nt
Cc1cc(C)nc(/N=C(\N)Nc2ccc(S(=O)(=O)O)cc2)n1 | i | nt | i | i | i | nt | nt
C=CCN1C(=O)/C(=C/c2ccsc2)SC1=S | i | i | i | i | i | nt | nt
CCOC(=O)c1ccccc1NC(=O)CSC(C)C(=O)Nc1cc(C)on1 (configuration not stated) | nt | i | nt | nt | nt | nt | nt

Screens deposited in PubChem BioAssay by several laboratories.
